Legend:
[1] = Effect on mouse brain cortical mitochondrial swelling at 10 to 100 uM incubated for 5 mins by spectrophotometric analysis; format: ADME, Mitochondria
In short: (§1)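 Cortical mitochondria isolated from mice (100 μg) kept on ice for 5 min with or without inhibitor. Swelling then triggered by adding 200 μM Ca2+ to the reaction buffer and compared with vehicle-treated mitochondria.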

SK-N-SH [2] = assay: Cytotoxicty against human SK-N-SH cells at 5 to 100 uM after 48 hrs by MTT assay; format: cell-based
In short: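 SK-N-SH cells exposed at 37 °C for 48 h to 0, 5, 10, 25, 50 or 100 μM inhibitor diluted in culture medium, with vehicle as 0. Survival and toxicity read by MTT reduction.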

[3] = target: Peptidyl-prolyl cis-trans isomerase F, mitochondrial (Mus musculus) (UniProt Q99KR7); assay: Inhibition of cyclophilin D in mouse brain cortical mitochondria assessed as suppression of calcium-induced mitochondrial swelling incubated for 5 mins by spectrophotometric analysis; in short: as §1
Sequence of Peptidyl-prolyl cis-trans isomerase F, mitochondrial (Mus musculus) (Q99KR7 whole entry): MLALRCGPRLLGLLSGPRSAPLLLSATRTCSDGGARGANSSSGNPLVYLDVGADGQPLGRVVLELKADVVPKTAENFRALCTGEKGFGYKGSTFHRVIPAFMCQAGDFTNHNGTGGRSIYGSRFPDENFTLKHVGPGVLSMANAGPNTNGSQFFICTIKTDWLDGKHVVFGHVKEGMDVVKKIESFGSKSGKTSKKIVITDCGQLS

SK-N-SH [4] = assay: Effect on cytochrome c oxidase activity in human SK-N-SH cells at 10 to 20 uM after 48 hrs by spectrophotometrical analysis; format: ADME, cell-based
In short: (§2)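 SK-N-SH cells given 5 μM oligomeric Aβ1–42 together with 10 or 20 μM inhibitor, 1 μM CsA, or vehicle. Controls were Aβ alone and cells without Aβ. After 48 h, ATP level or CcO enzymatic activity measured in cell lysates.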

SK-N-SH [5] = assay: Effect on ATP level in human SK-N-SH cells at 10 to 20 uM after 48 hrs by bioluminescence analysis; format: ADME, cell-based; in short: as §2

inhibition [3]: Dose-dependent effect
Compound: Cc1nc(-c2ccc(OCC(C)C)c(C#N)c2)sc1C(=O)Nc1ccc(S(N)(=O)=O)cc1
Activity [1]: Non-toxic | Activity (SK-N-SH [2]): Non-toxic | Activity (SK-N-SH [4]): Non-toxic | Activity (SK-N-SH [5]): Non-toxic

Reference: ChEMBL document CHEMBL3804783, “Identification of a Small Molecule Cyclophilin D Inhibitor for Rescuing Aβ-Mediated Mitochondrial Dysfunction” (ACS Med Chem Lett, 2016)
